Paper PMC9575405 (ACS infectious diseases, 2021)

Tests used:
[1] = test system: S. aureus ATCC 13709 (Smith); experiment: Mouse abscess infection model; type: in vivo; conditions: after 26 h; orally at 20 mg/kg
Method in brief: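 Female CD-1 mice were infected s.c. in the right flank under anaesthesia with 0.25 mL inoculum (OD625 0.1 saline suspension from plate culture; target 1.0×10^6, actual 1.4×10^6 CFU/mouse) mixed with […] beads. From 2 h post-infection, test compounds were injected into the abscess (100 uL), repeated 12 h later; positive control was oral. Five per group; T=0 group sampled. Abscess CFU at 26 h; mean and SD.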

[2] = test system: S. aureus Smith; experiment: Mouse septicemia model; type: in vivo; conditions: 10 mg/kg i.v., five mice
Method in brief: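 CD-1 female mice (18–20 g), acclimated 5 days, were infected i.p. with 0.5 ml of S. aureus (overnight liquid culture diluted 1:10, grown 5 h shaking) diluted in 5% hog gastric mucin, pH 7.4, to give ≥90% mortality within 48 h (1.6 × 10^6 CFU). Single slow i.v. bolus at 10 mL/kg 1 h post-infection. Five mice per treatment group; ten vehicle-dosed infection controls. Read-out: survival.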

Row | Compound | increase in CFUs [1] | survival [2]
1 | CC(=O)NC[C@H]1CN(c2ccc(N3CCOCC3)c(F)c2)C(=O)O1 [linezolid] | 1 log10 | 
2 | CN[C@H](CC(C)C)C(=O)N[C@H]1C(=O)N[C@@H](CC(N)=O)C(=O)N[C@H]2C(=O)N[C@H]3C(=O)N[C@H](C(=O)N[C@H](C(=O)O)c4cc(O)cc(O)c4-c4cc3ccc4O)[C@H](O)c3ccc(c(Cl)c3)Oc3cc2cc(c3O[C@@H]2O[C@H](CO)[C@@H](O)[C@H](O)[C@H]2O[C@H]2C[C@](C)(N)[C@H](O)[C@H](C)O2)Oc2ccc(cc2Cl)[C@H]1O [vancomycin] |  | all five mice
